From ChEMBL document CHEMBL2429732, “Aminopyrazole-Phenylalanine Based GPR142 Agonists: Discovery of Tool Compound and in Vivo Efficacy Studies” (ACS Med Chem Lett, 2013)
Calls of active or inactive are those of the source. The calls are words filed in the database; no cut-off is given here.

Columns and labels:
[1] = target: T1, Probable G-protein coupled receptor 142 (Mus musculus, UniProt Q7TQN9); assay: Agonist activity at mouse GPR142
T1 sequence (Q7TQN9 whole entry): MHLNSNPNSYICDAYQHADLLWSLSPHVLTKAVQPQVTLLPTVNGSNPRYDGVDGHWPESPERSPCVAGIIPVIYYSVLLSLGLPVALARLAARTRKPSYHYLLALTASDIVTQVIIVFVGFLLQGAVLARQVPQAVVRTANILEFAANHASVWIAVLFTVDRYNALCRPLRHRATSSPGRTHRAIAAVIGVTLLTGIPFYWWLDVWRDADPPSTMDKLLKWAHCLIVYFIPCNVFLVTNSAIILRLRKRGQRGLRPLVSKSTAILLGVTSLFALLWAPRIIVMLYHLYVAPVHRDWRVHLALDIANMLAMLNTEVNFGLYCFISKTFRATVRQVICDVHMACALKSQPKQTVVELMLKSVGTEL
Method in brief: (§1)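 HEK293 cells, plated at 25 000/well, were transiently transfected with 100 ng receptor plasmid per well. They were labelled overnight with 1.0 μCi/mL tritiated inositol in inositol-free DMEM/10% dialyzed FCS. Cells were then exposed to graded compound levels in HBSS/0.01% BSA with 10 mM LiCl for 1 h at 37 °C. Cells were lysed in cold 20 mM formic acid (5 h, 4 °C), and IP was captured on yttrium silicate SPA beads and read by scintillation counting. EC50 is the mean of three runs.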

[2] = Metabolic stability in rat liver microsomes assessed as compound remaining at 1 uM after 30 mins; assay type: ADME, Microsome; conditions: read-out: Stability
[3] = Bioavailability in cynomolgus monkey at 2 mg/kg, sc; assay type: ADME, organism-based, Macaca fascicularis; conditions: in vivo
Mus musculus [4] = assay: Antidiabetic activity in wild type mouse assessed as reduction of plasma glucose AUC at 10 mg/kg, sc administered 15 mins before glucose challenge measured up to 90 mins; set-up: scale not given: the % may be the effect or the level left; conditions: route subcutaneous
[5] = Tmax in rat at 2 mg/kg, po; assay type: ADME, organism-based; set-up: dose 2 mg/kg, route oral; conditions: in vivo
Method in brief: (§2)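 Oral dosing used the ethyl ester prodrug. All pharmacokinetic calculations were based on the parent free acid in plasma.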

[6] = Clearance in cynomolgus monkey at 0.5 mg/kg, iv; assay type: ADME, organism-based, Macaca fascicularis; set-up: dose 0.5 mg/kg, route intravenous; conditions: in vivo
[7] = Cmax in rat at 2 mg/kg, po; assay type: ADME, organism-based; set-up: dose 2 mg/kg, route oral; conditions: in vivo; method in brief: as §2
[8] = target: T2, Probable G-protein coupled receptor 142 (Mus musculus) (UniProt Q7TQN9); assay: Ex vivo agonist activity at GPR142 in wild type mouse islets assessed as stimulation of insulin secretion at 3 to 10 uM by ELISA in presence of glucose
T2 sequence (whole entry): T1 sequence (Q7TQN9 whole entry)
Method in brief: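 Islets from wild-type and GPR142 knockout mice incubated with compound at 3.0 and 10.0 μM in presence of 16.7 mM glucose; insulin secretion measured.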

[9] = Cmax in rat at 2 mg/kg, sc; assay type: ADME, organism-based; set-up: dose 2 mg/kg, route subcutaneous; conditions: in vivo
[10] = Clearance in rat at 0.5 mg/kg, iv; assay type: ADME, organism-based; set-up: dose 0.5 mg/kg, route intravenous; conditions: in vivo
[11] = Volume of distribution at steady state in cynomolgus monkey at 0.5 mg/kg, iv; assay type: ADME, organism-based, Macaca fascicularis; set-up: dose 0.5 mg/kg, route intravenous; conditions: in vivo, read-out: Vdss
[12] = Agonist activity at cynomolgus monkey GPR142; set-up: species or system Macaca fascicularis; method in brief: as §1
[13] = Cmax in cynomolgus monkey at 10 mg/kg, po; assay type: ADME, organism-based, Macaca fascicularis; set-up: dose 10 mg/kg, route oral; conditions: in vivo; method in brief: as §2
[14] = Fraction unbound in human plasma; assay type: ADME, cell-free
[15] = Tmax in cynomolgus monkey at 2 mg/kg, sc; assay type: ADME, organism-based, Macaca fascicularis; set-up: dose 2 mg/kg, route subcutaneous; conditions: in vivo
[16] = Cmax in cynomolgus monkey at 2 mg/kg, sc; assay type: ADME, organism-based, Macaca fascicularis; set-up: dose 2 mg/kg, route subcutaneous; conditions: in vivo
Mus musculus [17] = organism: Mus musculus; assay: Induction of insulin secretion in GPR142-deficient mouse islets at 3 to 10 uM by ELISA in presence of glucose; assay type: functional
Method in brief: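 Islets isolated from wild-type and GPR142 knockout mice were incubated with test agent at 3.0 and 10.0 μM in the presence of 16.7 mM glucose, and insulin secretion was measured.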

[18] = Half life in cynomolgus monkey at 0.5 mg/kg, iv; assay type: ADME, organism-based, Macaca fascicularis; set-up: dose 0.5 mg/kg, route intravenous; conditions: in vivo
[19] = target: T3, Nuclear receptor subfamily 1 group I member 2 (Homo sapiens, UniProt O75469); assay: Induction of human PXR activity
T3 sequence (O75469 whole entry): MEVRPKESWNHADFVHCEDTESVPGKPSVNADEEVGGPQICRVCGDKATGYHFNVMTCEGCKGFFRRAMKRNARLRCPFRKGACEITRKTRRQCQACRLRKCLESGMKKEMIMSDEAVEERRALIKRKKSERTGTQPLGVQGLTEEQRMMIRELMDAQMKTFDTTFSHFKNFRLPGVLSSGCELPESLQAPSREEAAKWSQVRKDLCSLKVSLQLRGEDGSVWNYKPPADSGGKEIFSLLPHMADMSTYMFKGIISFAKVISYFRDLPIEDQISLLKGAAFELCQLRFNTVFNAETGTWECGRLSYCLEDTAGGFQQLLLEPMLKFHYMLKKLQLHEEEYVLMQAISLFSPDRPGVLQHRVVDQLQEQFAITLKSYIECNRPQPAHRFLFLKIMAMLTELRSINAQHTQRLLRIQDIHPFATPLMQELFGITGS

Macaca fascicularis = organism: Macaca fascicularis; assay: Agonist activity at cynomolgus monkey GPR142 relative to tryptophan
Method in brief: (§3)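 Inositol phosphate accumulation in HEK293 cells transfected with mouse or cynomolgus monkey receptor plasmid, tritiated inositol labelling, compounds in HBSS/0.01% BSA plus 10 mM LiCl, 37 °C for 1 h, SPA scintillation read-out; maximal efficacy expressed relative to tryptophan response.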

[20] = Permeability across human Caco2 cells; assay type: ADME, cell-based; conditions: Caco-2, read-out: permeability
[21] = Fraction unbound in rat plasma; assay type: ADME, cell-free
[22] = Fraction unbound in cynomolgus monkey plasma; assay type: ADME, cell-free, Macaca fascicularis
Cytochrome P450 2D6 = Cytochrome P450 2D6 (Homo sapiens, UniProt P10635); assay: Inhibition of CYP2D6 (unknown origin); assay type: ADME
Cytochrome P450 2D6, sequence (P10635 whole entry): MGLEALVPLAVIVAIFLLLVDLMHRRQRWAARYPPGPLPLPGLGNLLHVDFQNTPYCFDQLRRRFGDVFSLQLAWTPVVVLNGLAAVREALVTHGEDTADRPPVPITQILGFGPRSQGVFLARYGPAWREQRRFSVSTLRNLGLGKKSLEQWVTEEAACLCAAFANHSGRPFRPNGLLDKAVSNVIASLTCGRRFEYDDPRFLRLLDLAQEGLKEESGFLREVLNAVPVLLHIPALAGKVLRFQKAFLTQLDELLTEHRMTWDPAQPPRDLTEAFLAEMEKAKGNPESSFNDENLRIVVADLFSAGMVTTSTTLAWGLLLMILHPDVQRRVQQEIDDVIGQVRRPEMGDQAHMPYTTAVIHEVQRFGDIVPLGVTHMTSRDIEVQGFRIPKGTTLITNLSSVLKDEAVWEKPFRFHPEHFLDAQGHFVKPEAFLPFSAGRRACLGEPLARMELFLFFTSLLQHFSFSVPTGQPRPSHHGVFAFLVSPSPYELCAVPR

[23] = Tmax in rat at 2 mg/kg, sc; assay type: ADME, organism-based; set-up: dose 2 mg/kg, route subcutaneous; conditions: in vivo
[24] = Oral bioavailability in rat at 2 mg/kg; assay type: ADME, organism-based; conditions: in vivo; method in brief: as §2
[25] = Tmax in cynomolgus monkey at 10 mg/kg, po; assay type: ADME, organism-based, Macaca fascicularis; set-up: dose 10 mg/kg, route oral; conditions: in vivo; method in brief: as §2
[26] = Bioavailability in rat at 2 mg/kg, sc; assay type: ADME, organism-based; conditions: in vivo
[27] = target: Voltage-gated inwardly rectifying potassium channel KCNH2 (Homo sapiens, UniProt Q12809); assay: Inhibition of human ERG by patch clamp assay
Voltage-gated inwardly rectifying potassium channel KCNH2, sequence (Q12809 whole entry): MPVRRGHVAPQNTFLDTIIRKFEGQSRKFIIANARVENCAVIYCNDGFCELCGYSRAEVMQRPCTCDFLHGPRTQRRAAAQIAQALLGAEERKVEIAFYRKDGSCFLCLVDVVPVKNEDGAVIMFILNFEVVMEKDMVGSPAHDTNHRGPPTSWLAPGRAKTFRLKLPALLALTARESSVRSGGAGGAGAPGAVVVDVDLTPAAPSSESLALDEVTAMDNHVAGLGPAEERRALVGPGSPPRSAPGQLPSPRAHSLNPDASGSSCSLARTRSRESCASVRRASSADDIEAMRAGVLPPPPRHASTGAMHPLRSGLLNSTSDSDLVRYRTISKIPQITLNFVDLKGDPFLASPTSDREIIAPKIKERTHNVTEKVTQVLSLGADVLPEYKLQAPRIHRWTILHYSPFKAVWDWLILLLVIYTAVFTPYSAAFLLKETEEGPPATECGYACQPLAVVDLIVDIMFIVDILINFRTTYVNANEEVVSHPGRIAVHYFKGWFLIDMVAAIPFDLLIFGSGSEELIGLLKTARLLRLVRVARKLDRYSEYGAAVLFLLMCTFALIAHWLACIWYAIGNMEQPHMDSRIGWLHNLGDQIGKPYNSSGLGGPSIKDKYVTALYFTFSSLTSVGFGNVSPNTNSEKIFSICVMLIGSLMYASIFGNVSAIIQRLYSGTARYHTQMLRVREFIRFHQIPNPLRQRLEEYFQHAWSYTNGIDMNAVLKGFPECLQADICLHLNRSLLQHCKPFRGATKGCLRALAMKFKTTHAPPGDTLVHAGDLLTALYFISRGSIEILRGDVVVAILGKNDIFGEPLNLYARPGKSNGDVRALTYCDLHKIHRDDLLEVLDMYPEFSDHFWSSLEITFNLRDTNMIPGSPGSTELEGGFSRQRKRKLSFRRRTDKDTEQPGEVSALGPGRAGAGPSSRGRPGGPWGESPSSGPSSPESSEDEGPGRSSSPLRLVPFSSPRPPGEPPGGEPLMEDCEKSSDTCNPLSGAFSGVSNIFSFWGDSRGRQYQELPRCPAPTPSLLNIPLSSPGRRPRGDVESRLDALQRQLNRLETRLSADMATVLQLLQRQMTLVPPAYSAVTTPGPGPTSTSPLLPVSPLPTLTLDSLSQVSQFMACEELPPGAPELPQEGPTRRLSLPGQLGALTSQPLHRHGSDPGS

Mus musculus [28] = assay: Antidiabetic activity in mouse bearing human islets assessed as reduction of plasma glucose AUC at 10 mg/kg, sc administered 15 mins before glucose challenge measured up to 90 mins; set-up: scale not given: the % may be the effect or the level left; conditions: route subcutaneous
[29] = Volume of distribution at steady state in rat at 0.5 mg/kg, iv; assay type: ADME, organism-based; set-up: dose 0.5 mg/kg, route intravenous; conditions: in vivo, read-out: Vdss
[30] = Half life in rat at 0.5 mg/kg, iv; assay type: ADME, organism-based; set-up: dose 0.5 mg/kg, route intravenous; conditions: in vivo
[31] = target: T4, Probable G-protein coupled receptor 142 (Homo sapiens, UniProt Q7Z601); assay: Agonist activity at human GPR142 expressed in HEK293 cells assessed as inositol phosphate accumulation using [3H]-inositol after 1 hr by scintillation counting; assay type: functional, cell-based
T4 sequence (Q7Z601 whole entry): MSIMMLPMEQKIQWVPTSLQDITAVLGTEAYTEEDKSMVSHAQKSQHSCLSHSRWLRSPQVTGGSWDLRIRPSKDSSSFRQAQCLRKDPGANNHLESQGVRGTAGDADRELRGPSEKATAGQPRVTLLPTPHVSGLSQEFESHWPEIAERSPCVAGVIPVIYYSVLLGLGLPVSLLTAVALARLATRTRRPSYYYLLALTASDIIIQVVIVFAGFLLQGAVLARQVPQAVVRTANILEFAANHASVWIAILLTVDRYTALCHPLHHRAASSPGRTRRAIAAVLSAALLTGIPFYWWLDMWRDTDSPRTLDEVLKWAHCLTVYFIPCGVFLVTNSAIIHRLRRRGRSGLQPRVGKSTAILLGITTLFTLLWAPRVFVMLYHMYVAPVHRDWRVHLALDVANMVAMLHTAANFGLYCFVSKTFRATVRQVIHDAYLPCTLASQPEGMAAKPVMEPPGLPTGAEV

[32] = target: T2, Probable G-protein coupled receptor 142 (Mus musculus); assay: Agonist activity at mouse GPR142 relative to tryptophan; method in brief: as §3
[33] = Metabolic stability in human liver microsomes assessed as compound remaining at 1 uM after 30 mins; assay type: ADME, Microsome; conditions: read-out: Stability
Method in brief: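 Compound at 1.0 μM was incubated for 30 min in human liver microsomes; percentage of intact compound remaining was determined.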

Cytochrome P450 3A4 = Cytochrome P450 3A4 (Homo sapiens, UniProt P08684); assay: Inhibition of CYP3A4 (unknown origin); assay type: ADME
Cytochrome P450 3A4, sequence (P08684 whole entry): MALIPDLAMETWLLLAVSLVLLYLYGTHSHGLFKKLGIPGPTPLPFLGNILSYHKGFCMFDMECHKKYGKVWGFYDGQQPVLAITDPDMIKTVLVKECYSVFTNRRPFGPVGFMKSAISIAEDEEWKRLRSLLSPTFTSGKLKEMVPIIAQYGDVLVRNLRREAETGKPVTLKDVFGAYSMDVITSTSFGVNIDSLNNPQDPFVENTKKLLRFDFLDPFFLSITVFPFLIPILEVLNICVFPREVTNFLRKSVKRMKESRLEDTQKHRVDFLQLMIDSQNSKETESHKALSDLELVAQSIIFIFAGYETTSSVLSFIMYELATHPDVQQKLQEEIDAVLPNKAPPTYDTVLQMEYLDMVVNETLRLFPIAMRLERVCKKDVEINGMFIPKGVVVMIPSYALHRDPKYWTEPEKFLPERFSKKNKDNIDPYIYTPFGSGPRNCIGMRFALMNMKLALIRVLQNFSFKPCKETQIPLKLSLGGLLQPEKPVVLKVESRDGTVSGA

[34] = Oral bioavailability in cynomolgus monkey at 10 mg/kg; assay type: ADME, organism-based, Macaca fascicularis; conditions: in vivo; method in brief: as §2

EC50 [1]: 31 nM
remaining at 0.5 h, 1 µM [2]: > 90%
bioavailability [3]: 100%
Tmax [5]: 0.83 h
clearance [6]: 7.33 mL/min/kg
Cmax [7]: 0.17 µM
Activity [8]: Active
Cmax [9]: 7.5 µM
clearance [10]: 2.5 mL/min/kg
Vd [11]: 0.33 L/kg
EC50 [12]: 79 nM
Cmax [13]: 0.4 µM
fraction unbound [14]: 0.16
Tmax [15]: 0.5 h
Cmax [16]: 6.3 µM
half-life [18]: 2.3 h
Activity [19]: Not Active
Emax (Macaca fascicularis): 79%
Papp [20]: 0.9 ×10⁻⁶ cm/s
fraction unbound [21]: 0.01
fraction unbound [22]: 0.1
IC50 (Cytochrome P450 2D6): > 30000 nM
Tmax [23]: 0.38 h
bioavailability [24]: 3%
Tmax [25]: 4 h
bioavailability [26]: 81%
Vd [29]: 0.29 L/kg
half-life [30]: 4.1 h
EC50 [31]: 52 nM
Emax [32]: 73%
remaining at 0.5 h, 1 µM [33]: > 90%
IC50 (Cytochrome P450 3A4): > 30000 nM
bioavailability [34]: 6%
SMILES: Cn1nc(-c2ccncc2)cc1NC(=O)[C@H](Cc1ccccc1)NCC(=O)O
Activity (Mus musculus [4]): -25%
Activity (Mus musculus [17]): inactive
IC50 [27]: > 30000 nM
Activity (Mus musculus [28]): -28%
